The source made the active and inactive calls. No cut-off for these calls is given here.
Tests used:
HepG2 [1] = experiment: Induction of apoptosis in human HepG2 cells assessed as cell shrinkage at 0.3 to 0.6 uM after 48 hrs by Hoechst 33258 staining-based fluorescent microscopic analysis; assay type: functional
Method in brief: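 HepG2 cells grown on coverslips were treated for 48 h at 0.3, 0.6 or 1.2 μM, then fixed in 4% paraformaldehyde for 10 min. After PBS washes, cells were stained with Hoechst 33258 for 5 min and washed again. Nuclear morphology was examined by fluorescence imaging at 350 nm excitation and 460 nm emission.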

HepG2 [2] = experiment: Induction of apoptosis in human HepG2 cells assessed as reduction in procaspase-3 expression levels at 2 uM after 24 hrs by membrane-based sandwich immunoassay; assay type: functional, cell-based
Method in brief: (§1)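 HepG2 cells exposed to 2 μM for 24 h. Proteins extracted per kit protocol. Relative levels of 35 apoptosis-related proteins measured on a human apoptosis antibody array.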

HepG2 [3] = experiment: Induction of apoptosis in human HepG2 cells assessed as reduction in mitochondrial membrane potential at 0.3 uM after 48 hrs by JC-1 staining-based flow cytometric analysis (reference value: 1.6%); assay type: functional; design: scale not given: the % may be the effect or the level left
Method in brief: (§2)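 HepG2 cells cultured overnight, then incubated in triplicate with 0, 0.3, 0.6 or 1.2 μM, or vehicle, for 48 h. Stained with the cationic dye JC-1. Flow cytometry gave the percentage of cells with healthy versus collapsed mitochondrial membrane potential.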

HepG2 [4] = experiment: Induction of apoptosis in human HepG2 cells assessed as reduction in c-IAP1 expression levels at 2 uM after 24 hrs by membrane-based sandwich immunoassay; assay type: functional, cell-based; method in brief: as §1
HepG2 [5] = experiment: Induction of apoptosis in human HepG2 cells assessed as viable cells at 1.2 uM after 72 hrs by Annexin V-APC/7-AAD or propidium iodide staining-based flow cytometric analysis (reference value: 90.08%); assay type: functional; settings: HepG2, 72 h, read-out: Activity
HepG2 [6] = experiment: Induction of apoptosis in human HepG2 cells assessed as early apoptotic cells at 1.2 uM after 72 hrs by Annexin V-APC/7-AAD or propidium iodide staining-based flow cytometric analysis (reference value: 1.87%); assay type: functional
L02 [7] = experiment: Induction of apoptosis in human LO2 cells assessed as necrotic cells at 50 uM after 72 hrs by Annexin V-FITC/7-AAD or propidium iodide staining-based flow cytometric analysis (reference value: 1.99%); assay type: cell-based; settings: l02, 72 h
HepG2 [8] = experiment: Cell cycle arrest in human HepG2 cells assessed as accumulation at S phase after 72 hrs by propidium iodide staining-based flow cytometric analysis; assay type: functional
Method in brief: (§3)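 Concentrations used were 0, 0.3, 0.6 and 1.2 μM in HepG2 and 0, 0.16, 0.31 and 1.25 μM in PC-3, with untreated cells as control, for 72 h. Cells were trypsinized, washed in PBS, fixed in cold ethanol at 4 °C overnight, then incubated 30 min in PBS containing RNase A and propidium iodide. DNA content was read by flow cytometry to give phase distribution.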

HepG2 [9] = experiment: Induction of apoptosis in human HepG2 cells assessed as necrotic cells at 0.6 uM after 72 hrs by Annexin V-APC/7-AAD or propidium iodide staining-based flow cytometric analysis (reference value: 1.87%); assay type: functional
HepG2 [10] = experiment: Cell cycle arrest in human HepG2 cells assessed as accumulation at S phase at 0.3 uM after 72 hrs by propidium iodide staining-based flow cytometric analysis (reference value: 44.6%); assay type: functional; method in brief: as §3
L02 [11] = experiment: Induction of apoptosis in human LO2 cells assessed as necrotic cells at 1.2 uM after 72 hrs by Annexin V-FITC/7-AAD or propidium iodide staining-based flow cytometric analysis (reference value: 1.99%); assay type: cell-based; settings: l02, 72 h
HepG2 [12] = experiment: Cell cycle arrest in human HepG2 cells assessed as accumulation at S phase at 1.2 uM after 72 hrs by propidium iodide staining-based flow cytometric analysis (reference value: 44.6%); assay type: functional; method in brief: as §3
L02 [13] = experiment: Induction of apoptosis in human LO2 cells assessed as late apoptotic cells at 1.2 uM after 72 hrs by Annexin V-FITC/7-AAD or propidium iodide staining-based flow cytometric analysis (reference value: 0.11%); assay type: cell-based; settings: l02, 72 h
HepG2 [14] = experiment: Induction of apoptosis in human HepG2 cells assessed as reduction in mitochondrial membrane potential at 1.2 uM after 48 hrs by JC-1 staining-based flow cytometric analysis (reference value: 1.6%); assay type: functional; design: scale not given: the % may be the effect or the level left; method in brief: as §2
HepG2 [15] = experiment: Cell cycle arrest in human HepG2 cells assessed as accumulation at G1 phase at 1.2 uM after 72 hrs by propidium iodide staining-based flow cytometric analysis (reference value: 34%); assay type: functional; method in brief: as §3
L02 [16] = experiment: Induction of apoptosis in human LO2 cells assessed as late apoptotic cells at 1.25 uM after 72 hrs by Annexin V-FITC/7-AAD or propidium iodide staining-based flow cytometric analysis (reference value: 0.11%); assay type: cell-based; settings: l02, 72 h
PC-3 [17] = experiment: Cell cycle arrest in human PC3 cells assessed as accumulation at G1 phase at 1.25 uM after 72 hrs by propidium iodide staining-based flow cytometric analysis (reference value: 53.36%); assay type: functional; method in brief: as §3
PC-3 [18] = experiment: Cell cycle arrest in human PC3 cells assessed as accumulation at G2/M phase at 0.31 uM after 72 hrs by propidium iodide staining-based flow cytometric analysis (reference value: 10.19%); assay type: functional; method in brief: as §3
PC-3 [19] = experiment: Induction of apoptosis in human PC3 cells assessed as chromatin condensation at 0.16 to 1.25 uM after 48 hrs by Hoechst 33258 staining-based fluorescent microscopic analysis; assay type: functional, cell-based
Method in brief: (§4)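 PC-3 cells grown on sterile cover slips were exposed to 0, 0.16, 0.31 or 1.25 μM, or vehicle, for 48 h. Then fixed with 4% paraformaldehyde for 10 min, washed twice in PBS, stained with Hoechst 33258 for 5 min and washed again. Nuclei imaged at 350 nm excitation and 460 nm emission.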

PC-3 [20] = experiment: Induction of apoptosis in human PC3 cells assessed as necrotic cells at 0.16 uM after 72 hrs by Annexin V-APC/7-AAD or propidium iodide staining-based flow cytometric analysis (reference value: 2.43%); assay type: functional
PC-3 [21] = experiment: Induction of apoptosis in human PC3 cells assessed as necrotic cells at 1.25 uM after 72 hrs by Annexin V-APC/7-AAD or propidium iodide staining-based flow cytometric analysis (reference value: 2.43%); assay type: functional
PC-3 [22] = experiment: Induction of apoptosis in human PC3 cells assessed as rupture of cell membrane at 0.16 to 1.25 uM after 48 hrs by Hoechst 33258 staining-based fluorescent microscopic analysis; assay type: functional; method in brief: as §4
L02 [23] = experiment: Induction of apoptosis in human LO2 cells assessed as necrotic cells at 1.25 uM after 72 hrs by Annexin V-FITC/7-AAD or propidium iodide staining-based flow cytometric analysis (reference value: 1.99%); assay type: cell-based; settings: l02, 72 h
PC-3 [24] = experiment: Induction of apoptosis in human PC3 cells assessed as late apoptotic cells at 0.16 uM after 72 hrs by Annexin V-APC/7-AAD or propidium iodide staining-based flow cytometric analysis (reference value: 4.74%); assay type: functional
PC-3 [25] = experiment: Induction of apoptosis in human PC3 cells assessed as viable cells at 0.16 uM after 72 hrs by Annexin V-APC/7-AAD or propidium iodide staining-based flow cytometric analysis (reference value: 88.74%); assay type: functional; settings: PC-3, 72 h, read-out: Activity
PC-3 [26] = experiment: Cell cycle arrest in human PC3 cells assessed as accumulation at G2/M phase at 0.16 uM after 72 hrs by propidium iodide staining-based flow cytometric analysis (reference value: 10.19%); assay type: functional; method in brief: as §3

O=C(NCCCOc1no[n+]([O-])c1S(=O)(=O)c1ccccc1)[C@H]1O[C@@H](Oc2cc3oc(-c4ccc(OCc5ccccc5)cc4)cc(=O)c3c(O)c2OCc2ccccc2)[C@H](O)[C@@H](O)[C@@H]1O
Activity (HepG2 [1]): Active | Activity (HepG2 [2]): Active | Activity (HepG2 [3]): 15.14% | Activity (HepG2 [4]): Active | viability at 1.2 µM (HepG2 [5]): 41.8% | Activity (HepG2 [6]): 13.46% | Activity (L02 [7]): 2.27% | Activity (HepG2 [8]): Dose-dependent effect | Activity (HepG2 [9]): 2.31% | Activity (HepG2 [10]): 47.14% | Activity (L02 [11]): 1.53% | Activity (HepG2 [12]): 69.63% | Activity (L02 [13]): 2.76% | Activity (HepG2 [14]): 58.47% | Activity (HepG2 [15]): 27.12%

COc1ccc(-c2cc(=O)c3c(O)c(OC)c(O[C@@H]4O[C@H](C(=O)NCCOc5no[n+]([O-])c5S(=O)(=O)c5ccccc5)[C@@H](O)[C@H](O)[C@H]4O)cc3o2)cc1
Activity (L02 [16]): 2.95% | Activity (PC-3 [17]): 40.49% | Activity (PC-3 [18]): 13.48% | Activity (PC-3 [19]): Active | Activity (PC-3 [20]): 4.42% | Activity (PC-3 [21]): 5.21% | Activity (PC-3 [22]): Active | Activity (L02 [23]): 1.32% | Activity (PC-3 [24]): 12.75% | viability at 0.16 µM (PC-3 [25]): 79.1% | Activity (PC-3 [26]): 11.62%

— ChEMBL document CHEMBL4052629, “Scutellarin derivatives as apoptosis inducers: Design, synthesis and biological evaluation” (Eur J Med Chem, 2017)
